Data set [1] addresses T1, Protein kinase C alpha type (Homo sapiens, UniProt P17252). Put plainly: Affinity for protein kinase-C alpha (PK-C alpha). The gist of the method: (§1)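 Competitive displacement of bound [20-3H]phorbol 12,13-dibutyrate (PDBU) from recombinant single-isozyme PK-Cα in the presence of phosphatidylserine. ID50 was obtained by fitting the inhibition data points to a theoretical noncooperative competition curve.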

The nature of data set [2]: Partition coefficient (logP). The format is physicochemical. The settings on record: octanol/water.
Data set [3] has as its target T1, Protein kinase C alpha type. The data set is described as follows: Affinity for protein kinase C alpha. The gist of the method: as §1

Molecules are shown by their SMILES.

By Ki is commonly meant a measure of affinity in units of concentration, obtained from inhibition or displacement. High values mean weaker binding, low ones tighter binding. As for `CC(C)C(C/C=C1/CC([C@H](CO)OC(=O)CC(C(C)C)C(C)C)OC1=O)C(C)C` (stereo not given in full), affinity in data set [1] was put at a Ki of 327 nM.

By logP is commonly meant the decadic logarithm of the partition coefficient of the neutral form, usually between octanol and water. Low values mean a more hydrophilic compound, high ones a more lipophilic compound. On to `CCCCCCCC/C=C1\CC([C@H](CO)OC(=O)CCCCCCCC)OC1=O` (stereo not given in full), for which, in data set [2], the logP was found to be 6.3. Also, the Ki in data set [3] and in data set [1] was 1200 nM in each case. Consider `CCCCCCCCC(=O)O[C@@H](CO)C1C/C(=C\CC(C(C)C)C(C)C)C(=O)O1` (stereo not given in full), for which the logP in data set [2] was 6.08. The molecule further came in with a Ki in data set [1] of 1090 nM.

`CCCCCCCCCCCCCC(=O)O[C@@H](CO)C1CCC(=O)O1` (stereo not given in full): the Ki in data set [3] and in data set [1] was 1000 nM each time. In turn, `CCCCCCCCC/C=C1/CC(CO)(COC(=O)CC(C)C)OC1=O` (stereo not given) gave a Ki in data set [3] of 13 nM. The molecule `CCCCCCCCC(=O)O[C@@H](CO)C1C/C(=C/CC(C(C)C)C(C)C)C(=O)O1` (stereo not given in full) returned a Ki in data set [1] of 499 nM.

On to `CCCCCCCC/C=C1/CC([C@H](CO)OC(=O)CCCCCCCC)OC1=O` (stereo not given in full), for which the Ki in data set [3] and in data set [1] was 1760 nM in each case.

In turn, `CCCCCCCC/C=C1/CC([C@H](CO)OC(=O)CC(C)C)OC1=O` (stereo not given in full) yielded a Ki in data set [3] of 565 nM. With `CCCCCCCCCC(=O)OCC1(CO)C/C(=C/CC(C)C)C(=O)O1` (stereo not given), the Ki in data set [3] came to 2.3 nM. On the same count and under the same terms, the same measure for `CCCCCCCC/C=C1\CC([C@H](CO)OC(=O)CC(C)C)OC1=O` (stereo not given in full): 579 nM; for `CCCCCCC/C=C/CCCCCCC/C=C1/CC(CO)(COC(C)=O)OC1=O` (stereo not given): 24 nM. Take `CC(C)C(C/C=C1\CC([C@H](CO)OC(=O)CC(C(C)C)C(C)C)OC1=O)C(C)C` (stereo not given in full): in data set [2], the logP was 5.86. The Ki in data set [1] worked out at 679 nM. Consider `CCCCCCCC/C=C/CCCCCCCC(=O)OCC1(CO)CCC(=O)O1` (stereo not given), for which the inhibition constant Ki in data set [3] amounted to 96 nM. In the case of `CCCCCCCC/C=C1/CC([C@H](CO)OC(=O)CC(C(C)C)C(C)C)OC1=O` (stereo not given in full), the Ki in data set [1] amounted to 565 nM.
